Measured values published in ChEMBL document CHEMBL4837234, “"Clicking" fragment leads to novel dual-binding cholinesterase inhibitors” (Bioorg Med Chem, 2021).
Active and inactive are the calls of the source. No cut-off for these calls is given here.

Assays:
Acetylcholinesterase [1] = molecular target: T1, Acetylcholinesterase (Homo sapiens, UniProt P22303); experiment: Inhibition of human erythrocyte AChE using acetylthiocholine iodide as substrate incubated for 25 mins by DTNB reagent based Ellman's method; type: tissue-based
T1 sequence (P22303 whole entry): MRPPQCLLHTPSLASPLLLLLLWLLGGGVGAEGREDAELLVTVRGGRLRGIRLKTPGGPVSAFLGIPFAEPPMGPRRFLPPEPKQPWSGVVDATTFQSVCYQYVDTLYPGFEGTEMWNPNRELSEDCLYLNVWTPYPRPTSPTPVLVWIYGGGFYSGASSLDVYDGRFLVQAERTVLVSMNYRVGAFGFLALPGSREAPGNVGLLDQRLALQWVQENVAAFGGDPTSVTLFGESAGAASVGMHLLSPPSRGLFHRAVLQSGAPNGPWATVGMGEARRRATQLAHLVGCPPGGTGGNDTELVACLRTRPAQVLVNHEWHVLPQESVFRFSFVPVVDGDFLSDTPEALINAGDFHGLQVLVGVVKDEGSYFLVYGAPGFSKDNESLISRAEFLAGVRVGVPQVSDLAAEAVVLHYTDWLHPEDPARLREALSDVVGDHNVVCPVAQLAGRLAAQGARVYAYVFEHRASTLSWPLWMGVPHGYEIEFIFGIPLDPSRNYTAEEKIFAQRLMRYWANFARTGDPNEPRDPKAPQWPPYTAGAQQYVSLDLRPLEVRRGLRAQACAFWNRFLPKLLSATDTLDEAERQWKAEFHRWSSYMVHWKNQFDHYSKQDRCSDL

Cholinesterase [2] = molecular target: T2, Cholinesterase (Homo sapiens, UniProt P06276); experiment: Inhibition of human serum BuChe using butyrylthiocholine iodide as substrate incubated for 25 mins by DTNB reagent based Ellman's method; type: cell-free
T2 sequence (P06276 whole entry): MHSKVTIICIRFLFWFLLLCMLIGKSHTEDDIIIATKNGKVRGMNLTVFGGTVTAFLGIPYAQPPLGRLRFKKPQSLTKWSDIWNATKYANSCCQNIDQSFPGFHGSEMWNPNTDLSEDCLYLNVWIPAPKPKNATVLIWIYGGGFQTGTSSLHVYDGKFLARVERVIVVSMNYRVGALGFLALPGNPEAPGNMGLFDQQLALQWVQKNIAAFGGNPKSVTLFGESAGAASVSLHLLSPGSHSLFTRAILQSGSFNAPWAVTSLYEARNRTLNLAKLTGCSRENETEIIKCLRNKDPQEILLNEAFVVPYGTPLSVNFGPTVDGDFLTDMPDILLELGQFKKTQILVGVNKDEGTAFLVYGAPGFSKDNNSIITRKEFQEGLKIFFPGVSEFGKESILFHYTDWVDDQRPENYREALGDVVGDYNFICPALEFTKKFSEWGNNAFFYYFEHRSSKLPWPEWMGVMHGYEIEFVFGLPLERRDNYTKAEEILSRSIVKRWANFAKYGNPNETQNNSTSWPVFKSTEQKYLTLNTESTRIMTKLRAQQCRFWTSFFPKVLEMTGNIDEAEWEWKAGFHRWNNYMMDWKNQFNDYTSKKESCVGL
Summary of the method: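 Compound (Tween 80/EtOH stock, final dilutions in pH 8.0 phosphate buffer) preincubated with enzyme 30 min at room temperature, then substrate 0.5 mM plus DTNB, 25 min, 37 °C; yellow anion read spectrophotometrically. Triplicate, three occasions; IC50 from % activity vs log concentration.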

Cholinesterase [3] = molecular target: T2, Cholinesterase; experiment: Mixed type inhibition of human serum BuChe assessed as decrease in Vmax at 89 to 267 nM using varying level of butyrylthiocholine iodide as substrate by Lineweaver-Burk plot analysis; type: cell-free; conditions: dose 89-267 nM
Summary of the method: (§1)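 hBChE from human plasma diluted 1:125 in 0.1 M Na₃PO₄ pH 7.4. Ellman set-up (30 min room-temperature preincubation, then 37 °C with DTNB 1.2 mM) with substrate 0.25, 0.5, 1 and 2 mM and inhibitor 89 and 267 nM. Vmax and Km from nonlinear regression of substrate–velocity curves; Lineweaver–Burk plots by linear regression.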

Acetylcholinesterase [4] = molecular target: T1, Acetylcholinesterase; experiment: Mixed type inhibition of human erythrocyte AChE assessed as increase in Km at 3.3 to 9.9 nM using varying level of acetylthiocholine iodide as substrate by Lineweaver-Burk plot analysis; type: tissue-based; conditions: dose 3.3-9.9 nM
Summary of the method: (§2)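 hAChE from human erythrocytes, washed in saline and lysed in 0.1 M Na₃PO₄ pH 7.4 with 0.5% Triton-X, then diluted. Ellman set-up (30 min room-temperature preincubation, then 37 °C with DTNB 1.2 mM) using substrate 0.25, 0.5, 1 and 2 mM and inhibitor 3.3 and 9.9 nM. Vmax and Km by nonlinear regression of substrate–velocity curves; Lineweaver–Burk by linear regression.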

Acetylcholinesterase [5] = molecular target: T1, Acetylcholinesterase; experiment: Mixed type inhibition of human erythrocyte AChE assessed as decrease in Vmax at 3.3 to 9.9 nM using varying level of acetylthiocholine iodide as substrate by Lineweaver-Burk plot analysis; type: tissue-based; conditions: dose 3.3-9.9 nM; summary of the method: as §2
Cholinesterase [6] = molecular target: T2, Cholinesterase; experiment: Mixed type inhibition of human serum BuChe assessed as increase in Km at 89 to 267 nM using varying level of butyrylthiocholine iodide as substrate by Lineweaver-Burk plot analysis; type: cell-free; conditions: dose 89-267 nM; summary of the method: as §1

| SMILES | IC50 (Acetylcholinesterase [1]) [nM] | IC50 (Cholinesterase [2]) [nM] | inhibition (Cholinesterase [3]) | inhibition (Acetylcholinesterase [4]) | inhibition (Acetylcholinesterase [5]) | inhibition (Cholinesterase [6]) |
| --- | --- | --- | --- | --- | --- | --- |
| COc1ccc2[nH]cc(CCNC(=O)Cn3cc(CCCCN(C)CCCC4c5cc(OC)c(OC)cc5CCN4C)nn3)c2c1 (stereo unspecified) | 2200 | 1600 |  |  |  |  |
| COc1ccc2c3c1O[C@H]1C[C@@H](O)C=C[C@@]31CCN(CCCCc1cn(CC(=O)NCCc3c[nH]c4ccccc34)nn1)C2 | 138 | 907 |  |  |  |  |
| COc1ccc2[nH]cc(CCNC(=O)CCCCn3cc(CCCCN4CC[C@@]56C=C[C@H](O)C[C@@H]5Oc5c(OC)ccc(c56)C4)nn3)c2c1 | 18 | 963 |  |  |  |  |
| COc1ccc2[nH]c(CCNC(=O)CCCn3cc(CCCCN4CCc5cc(OC)c(OC)cc5C4CCCN4C(=O)c5ccccc5C4=O)nn3)cc2c1 (stereo unspecified) | 159000 | 4600 |  |  |  |  |
| COc1ccc2[nH]cc(CCNC(=O)Cn3cc(CN4CCc5cc(OC)c(OC)cc5C4CCCN4C(=O)c5ccccc5C4=O)nn3)c2c1 (stereo unspecified) | 39900 | 26200 |  |  |  |  |
| COc1ccc2[nH]c(CCNC(=O)Cn3cc(CCCCN4CCc5cc(OC)c(OC)cc5C4CCCN4C(=O)c5ccccc5C4=O)nn3)cc2c1 (stereo unspecified) | 174000 | 57200 |  |  |  |  |
| COc1ccc2[nH]cc(CCNC(=O)Cn3cc(CCCCN4CC[C@@]56C=C[C@H](O)C[C@@H]5Oc5c(OC)ccc(c56)C4)nn3)c2c1 | 23 | 554 |  |  |  |  |
| COc1ccc2[nH]cc(CCNC(=O)CCCCn3cc(CN4CC[C@@]56C=C[C@H](O)C[C@@H]5Oc5c(OC)ccc(c56)C4)nn3)c2c1 | 1000 | 2020 |  |  |  |  |
| COc1ccc2[nH]cc(CCNC(=O)Cn3cc(CN4CC[C@@]56C=C[C@H](O)C[C@@H]5Oc5c(OC)ccc(c56)C4)nn3)c2c1 | 5410 | 8840 |  |  |  |  |
| COc1ccc2c3c1O[C@H]1C[C@@H](O)C=C[C@@]31CCN(CCCCc1cn(CCCC(=O)NCCc3c[nH]c4ccccc34)nn1)C2 | 120 | 209 | Active | Active | Active | Active |
| COc1ccc2c3c1O[C@H]1C[C@@H](O)C=C[C@@]31CCN(CCCCc1cn(CCCCC(=O)NCCc3c[nH]c4ccccc34)nn1)C2 | 31 | 1290 |  |  |  |  |
